From PubChem
Most compounds without a hit are left out; they make up all but 1.7% or so of the library.
STEP block – STEP phosphatase inhibitors, primary screen, biochemical, fluorescence intensity, uHTS. recombinant STEP, OMFP fluorogenic substrate. Tyrosine-protein phosphatase non-receptor type 5 (Homo sapiens), P54829. inhibition, % at 20 µM. 360,000 tested, 0.25% active. AID 588621, 2011;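 active = inhibition at 20 µM, scaled per plate between control wells, above about 37%, limit read from the data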;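 also: 0% = DMSO with enzyme and substrate and 100% = substrate only without enzyme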
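medium = Bis-Tris buffer pH 6.0, 2.5 mM DTT, 0.005% Tween 20 | test system = STEP (striatal-enriched tyrosine phosphatase) enzyme, cell-free | measure = normalized % inhibition | compound dosing = 20 µM, 1% DMSO | also added = 25 µM OMFP | schedule = reaction 20 min, ambient temperature | measured by = fluorescence read at 480 nm ex / 540 nm em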
Scp1 inh – Scp-1 phosphatase inhibitors, primary screen, biochemical, colorimetric, uHTS; Recombinant Scp1, phosphopeptide, malachite green phosphate absorbance; inhibition, % at 20 µM; 340,000 tested, 0.88% active; Carboxy-terminal domain RNA polymerase II polypeptide A small phosphatase 1 (Homo …;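 active = inhibition above about 50% at 20 µM, limit read from the data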;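 also: plate controls were DMSO wells with enzyme for no effect and wells lacking enzyme for full effect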
Target sequence (Q9GZU7 76-261 limits assumed): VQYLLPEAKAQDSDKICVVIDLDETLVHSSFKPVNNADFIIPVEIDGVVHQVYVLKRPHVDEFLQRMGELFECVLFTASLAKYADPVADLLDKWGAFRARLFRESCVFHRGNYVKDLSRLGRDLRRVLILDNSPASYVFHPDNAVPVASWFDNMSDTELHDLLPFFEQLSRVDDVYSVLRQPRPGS
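Test system: SCP-1 phosphatase catalytic domain, residues 76-261; measured by: colorimetric phosphate reagent with accelerator and stabiliser, absorbance at 630 nm; timing: enzyme reaction 45 min at room temperature, colour 5 min, stabilisation 30 min; also added: Phosphorylated 17-residue peptide substrate; compound dosing: one concentration, 20 µM, with 1.0% DMSO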
DNMT1 inh – human DNMT1 methyltransferase inhibitors, primary screen, biochemical, molecular beacon, fluorescence, HinP1I cleavage, uHTS. inhibition (reported as % activation of signal), % at 10 µM. DNA (cytosine-5)-methyltransferase 1 (Homo sapiens), P26358. 360,000 tested, 0.83% active; in the data active = inhibition above about 50%
LMPTP inh – LMPTP phosphatase inhibitors, primary screen, biochemical, fluorescence intensity, uHTS. recombinant LMPTP-A, OMFP fluorogenic substrate. Low molecular weight phosphotyrosine protein phosphatase (Homo sapiens), P24666. inhibition, % at 20 µM. 360,000 tested, 0.22% active. AID 651560, 2012;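 active = compounds that cut the enzyme signal by at least half of the control window in the single-dose screen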;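 also: plate controls were DMSO wells with enzyme plus substrate for no effect and substrate without enzyme for full effect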
Target sequence (P24666 whole entry, looked up): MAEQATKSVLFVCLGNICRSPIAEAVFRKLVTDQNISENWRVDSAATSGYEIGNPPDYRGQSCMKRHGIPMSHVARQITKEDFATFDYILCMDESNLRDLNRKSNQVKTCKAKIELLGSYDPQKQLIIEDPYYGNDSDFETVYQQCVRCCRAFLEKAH
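Test system – LMPTP-A enzyme · Amount – LMPTP-A at 0.625 nM final in the reaction · Buffer or medium – Bis-Tris pH 6.0, DTT, detergent · Reagent – OMFP 400 µM · Doses – single 20 µM dose · Schedule – reaction 50 min, room temperature, dark · Detection – fluorescence intensity of OMFP turnover product · Evaluation – percent inhibition versus substrate-only and uninhibited controls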
SUMO1 PPI mod – modulators of SUMO1 protein-protein interactions, primary screen, biochemical, uHTS; Small ubiquitin-related modifier 1 (Homo sapiens), P63165; SUMO1 binding to a labelled peptide, TR-FRET, 1 h; inhibition, % at 20 µM; 360,000 tested, 0.33% active; in the data active = inhibition above about 37%
Target sequence (P63165 whole entry, looked up): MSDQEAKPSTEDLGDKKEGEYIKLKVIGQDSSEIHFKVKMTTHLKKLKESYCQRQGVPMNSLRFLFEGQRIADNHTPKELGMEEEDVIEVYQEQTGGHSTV
An asterisk follows results filed as active; nt = no result given; + = active, no number; ! = not active in a repeat.

SMILES	STEP block	Scp1 inh	DNMT1 inh	LMPTP inh	SUMO1 PPI mod
CCCCCCCCCCCCCCCC[n+]1cccc(C(=O)N(CC)CC)c1	4.6	18.9	-15.6	-1.4	38.1*!
Cn1c(=O)c(NCCc2ccccc2)c2c3c(cccc31)C(=O)c1ccccc1-2	-166.1	-10.9	75.8*	-18.3	-43.0
O=C(NNC(=O)C1CCCCC1)c1ccco1	6.1	-4.2	-0.9	-0.7	1.6
Cc1ccc2c(c1C)-c1c(ccc(C)c1C)C(=O)C2=O	4.6	-16.2	95.3*	7.6	48.8*
COc1cccc(C(=O)NNS(=O)(=O)c2ccccc2)c1	-2.2	nt	6.2	-1.3	1.5
CC(=O)N1C[C@H]2CON(C)[C@H]2C[C@H]1c1cccc(N2CCOCC2)c1	1.9	nt	0.0	0.5	2.9
CCCCN(C)C1=CC2=CC(=C(C#N)C#N)CCC2CC1 (stereo unspecified)	-271.3	-5.0	+	2.6	18.6
Cc1ccc(-n2nc(C)c(/C=N/n3c(C)n[nH]c3=S)c2Cl)cc1	1.2	-10.4	0.8	-0.5	38.5*
Cc1cccc(N2CCN(C(=O)CCC(=O)N3CC(C)Oc4ccc(C)cc43)CC2C)c1 (stereo unspecified)	1.7	-1.2	-2.1	0.3	-0.1
CCOc1ccccc1CNc1ccc(O)cc1	4.5	-3.7	17.1	11.0	69.1*
Cc1ccc(CC#N)c(-c2c(CC#N)ccc(C)c2C)c1C	1.1	nt	4.4	-0.6	-2.3
O=C(CSc1ccc(Cl)cc1)c1ccco1	11.0	72.9*	97.9*	20.4	2.8
C=CCn1c(SCc2nc3sc(C(=O)O)c(C)c3c(=O)[nH]2)nnc1-c1ccccc1	-0.7	25.8	7.5	0.2	5.5
CC1(C(=O)Nc2ccc3c(c2)OCO3)CCN1C(=O)CCC1CCCC1 (stereo unspecified)	-1.7	nt	0.6	2.3	0.7
Cc1ccc(S(=O)(=O)N2[C@@H](c3ccc(Br)cc3)C(C(=O)O)=C[C@H]2C(C)(C)C)cc1	4.1	-4.2	2.9	-0.4	11.2
COc1ccccc1CNc1nc(NCc2ccc(NC(C)=O)cc2)c2sccc2n1	1.7	nt	-12.3	65.1*	2.0
CCOC(=O)/C(=C\C=C1/Sc2cc(OCC)c(OCC)cc2N1CC)C(C)=O	-129.4	0.6	93.1*	14.6	-201.1
COc1cc(NC(=O)C2CCC(CNc3c(N4CCCCC4)c(=O)c3=O)CC2)cc(OC)c1 (stereo unspecified)	-1.8	-3.4	51.7*	0.9	6.6
C/C(=N\NC(=O)c1ccc(Cl)cc1)c1ccc(Br)s1	0.3	6.0	12.7	-1.3	0.1
NC(=S)N=Nc1ccc(NN=C(N)N)cc1	84.1*	-14.5	5.9	41.0	27.0
O=C1NC(=S)S/C1=C\c1ccc(SCc2ccco2)o1	50.1*	77.2*	103.1*	76.1*	83.0*
COc1ccc(OC)c(C(=O)CN2CCN(S(=O)(=O)c3ccc(Br)cc3)CC2)c1	6.7	-1.2	-5.2	-4.9	-0.5
CC(C)(CN1CCc2ccccc2C1)NS(=O)(=O)c1ccc(Cl)cc1	0.5	-5.2	-2.6	1.9	44.6*
CCOC(=O)c1c(NC(=O)COC(=O)CCCOc2ccc(OC)cc2)sc(C(=O)N(C)C)c1C	-0.7	6.5	-1.6	1.8	2.9
Cc1ccccc1C(=O)N1CCC[C@H]1C(=O)N1CCC[C@H]1C(=O)NCc1ccccn1	nt	nt	nt	-2.2	-1.3
SMILES	STEP block	Scp1 inh	DNMT1 inh	LMPTP inh	SUMO1 PPI mod
Cc1cc(N2CCN(C(C(=O)NC3CCCC3)c3ccc(-c4ccccc4)cc3)CC2)c2ccccc2n1 (stereo unspecified)	nt	nt	nt	94.0*	-1.9
O=S1(=O)CC(N2CCN(CCO)CC2)CN1Cc1cn(Cc2ccc(C(F)(F)F)cc2)nn1 (stereo unspecified)	nt	nt	nt	-4.4	-2.7
COc1ccc(C(O)c2ncc(-c3ccccc3F)[nH]2)cc1 (stereo unspecified)	0.8	nt	50.7*	0.2	12.1
CCCNC(=O)C1(C)CCCN(Cc2cccc3ccccc23)C1 (stereo unspecified)	0.1	nt	-3.5	0.7	-7.8
COc1ccc2nc(NC(=O)c3ccc4ncsc4c3)sc2c1	-2.7	-0.2	-9.6	-0.9	42.7*
COc1ccc(-c2cc(C(=O)Nc3cc(Br)ccc3O)no2)cc1	28.6	-15.4	56.9*	68.9*	-1.1
CNC(=O)c1cc(C(=O)c2ccc(Cl)cc2)c(Br)[nH]1	-0.5	-7.7	-0.2	-1.4	2.6
C#CCOc1ccc(/C=C2/C(=O)N(c3ccc(S(N)(=O)=O)cc3)N=C2C)cc1OC	7.4	nt	39.2	24.4	26.3
Cc1ccc(Cn2cc(CN3CC(N4CCSCC4)CS3(=O)=O)nn2)cc1 (stereo unspecified)	nt	nt	nt	-0.2	2.4
O=C1/C(=C\c2ccc(O)cc2)SC(=S)N1Cc1ccccc1	-2.1	23.0	-3.6	1.4	-14.1
CCn1cc(S(=O)(=O)Nc2ncccn2)cn1	4.2	-6.1	-0.6	-0.2	0.4
C=CC(=O)N1C/C(=C/c2ccc(F)cc2)C(=O)/C(=C\c2ccc(F)cc2)C1	24.5	84.7*	92.9*	7.2	75.7*
COc1ccc(-c2cc(C(=O)Nc3ccccc3SC)no2)cc1	-2.1	-8.5	12.5	-2.1	2.8
Cc1ccc(-c2ccc(CCC(=O)O)n2Cc2ccco2)cc1	-16.7	-3.6	56.7*	6.2	2.3
CCC1CCCCN1CCCNC(=O)COc1cc(=O)n(C)c2ccccc12 (stereo unspecified)	-3.3	-9.0	-1.3	-0.9	43.7*
CC(C)c1ccc(CC(=O)N2CCC2(C)C(=O)NS(=O)(=O)c2ccc(Cl)s2)cc1 (stereo unspecified)	1.2	nt	4.9	-2.3	10.4
CCCCNC(=O)C1(C)CCCCN1C(=O)c1csnn1 (stereo unspecified)	4.1	nt	4.6	-0.6	1.8
CC1=N/C(=C/c2ccco2)C(=O)O1	8.6	56.5*	93.4*	-1.3	12.5
Cc1ccc(Nc2nc(-c3ccc(S(=O)(=O)N4CCCC4)cc3)cs2)cc1C	0.0	-1.1	-13.9	4.0	-2.0
Cc1c(C(=O)OCc2ccccc2)[nH]c2c1C(=O)CC(c1ccco1)C2 (stereo unspecified)	3.0	71.3*	67.9*	79.1*	8.3
Nc1cccc(N2C(=O)c3cccc4c(N)ccc(c34)C2=O)c1	-32.4	-7.7	40.2	-2.0	-67.6
N#Cc1c(N2CCCC2)nc(N)c2c(N)nc(N3CCCC3)cc12	60.4*	8.2	117.8*	41.4	47.8*
C=CCNc1nc2cc(-c3ccccc3OC)sc2c(=O)n1C	0.3	nt	-11.2	1.7	-25.9
CC(C(=O)Nc1ccc(C(=O)O)c(O)c1)N1C(=O)/C(=C\c2ccco2)SC1=S (stereo unspecified)	64.2*	70.2*	95.0*	23.5	87.6*
NC(=O)Cn1nnc(-c2ccc(CN3CCCCC3)cc2)n1	1.2	-1.4	3.2	0.1	58.1*
